Laboratory results reported in ChEMBL document CHEMBL1687899, “Structure-activity relationships in nucleotide oligomerization domain 1 (Nod1) agonistic γ-glutamyldiaminopimelic acid derivatives” (J Med Chem, 2011).

Target: T1, Nucleotide-binding oligomerization domain-containing protein 1 (Homo sapiens, UniProt Q9Y239)
T1 sequence (Q9Y239 whole entry): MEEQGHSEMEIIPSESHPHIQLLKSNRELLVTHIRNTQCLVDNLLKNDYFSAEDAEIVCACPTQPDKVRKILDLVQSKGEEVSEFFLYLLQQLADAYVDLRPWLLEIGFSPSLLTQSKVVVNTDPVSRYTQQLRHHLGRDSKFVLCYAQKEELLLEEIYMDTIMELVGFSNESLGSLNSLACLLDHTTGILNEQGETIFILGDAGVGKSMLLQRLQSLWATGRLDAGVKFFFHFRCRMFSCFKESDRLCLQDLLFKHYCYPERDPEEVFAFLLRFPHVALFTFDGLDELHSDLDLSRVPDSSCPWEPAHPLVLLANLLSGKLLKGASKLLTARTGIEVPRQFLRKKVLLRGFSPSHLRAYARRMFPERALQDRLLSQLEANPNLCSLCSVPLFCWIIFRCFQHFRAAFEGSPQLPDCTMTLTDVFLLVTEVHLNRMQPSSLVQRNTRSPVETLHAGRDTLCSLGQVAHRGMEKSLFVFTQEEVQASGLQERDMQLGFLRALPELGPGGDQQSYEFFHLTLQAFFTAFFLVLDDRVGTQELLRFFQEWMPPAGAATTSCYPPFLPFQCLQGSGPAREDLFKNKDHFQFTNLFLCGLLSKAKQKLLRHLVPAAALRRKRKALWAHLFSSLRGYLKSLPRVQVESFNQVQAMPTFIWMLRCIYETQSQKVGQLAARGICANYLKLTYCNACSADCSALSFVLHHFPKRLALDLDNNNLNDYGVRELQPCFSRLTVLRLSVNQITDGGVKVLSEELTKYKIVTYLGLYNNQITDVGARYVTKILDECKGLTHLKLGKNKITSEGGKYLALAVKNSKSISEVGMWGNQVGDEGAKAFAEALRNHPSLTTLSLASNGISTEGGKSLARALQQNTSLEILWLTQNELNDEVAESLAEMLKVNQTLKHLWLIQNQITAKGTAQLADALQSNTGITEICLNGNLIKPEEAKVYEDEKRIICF
Assay: Agonist activity at human NOD-1 expressed in human HEK293 cells assessed as NF-kappaB induction by spectrophotometric analysis
Type: functional, cell-based
Method in brief: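 HEK-Blue cells (HEK293 stably transfected with human Nod1 and an NF-κB/AP-1-inducible secreted alkaline phosphatase reporter) were kept in selection medium with zeocin and normocin. Cells at ~10^5 cells/mL were grown to confluency and then given graded compound concentrations. Supernatant sAP was read spectrophotometrically at 620 nm with an alkaline phosphatase-specific chromogen.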

Row | EC50 | SMILES
1 | 0.238 nM | CCCCCCCCCCCOC(=O)[C@@H](CCC(=O)NC(CCCC(N)C(=O)O)C(=O)O)NC(=N)N (some centres not stated)
2 | 0.066 nM | CCCCCCCCCCCOC(=O)[C@H](N)CCC(=O)NC(CCCC(N)C(=O)O)C(=O)O (some centres not stated)
3 | 0.069 nM | CCCCCCCCCCCC(=O)N[C@H](CCC(=O)NC(CCCC(N)C(=O)O)C(=O)O)C(=O)OCC (some centres not stated)
4 | 0.023 nM | CCCCCCCCCCCCN[C@H](CCC(=O)NC(CCCC(N)C(=O)O)C(=O)O)C(=O)O (some centres not stated)
5 | > 100 nM | CCCCCCCCCCCC(=O)N[C@H](CCC(=O)NCCCCCN)C(=O)O
6 | 0.55 nM | CCCCCCCCCCCC(=O)NC(CCCC(NC(=O)CC[C@@H](N)C(=O)O)C(=O)O)C(=O)O (some centres not stated)
7 | 0.181 nM | CCCCCCCCCCCSC(=O)[C@H](N)CCC(=O)NC(CCCC(N)C(=O)OCC)C(=O)OCC (some centres not stated)
8 | 0.2 nM | CCCCCCCCN(CCCCCCCC)[C@H](CCC(=O)NC(CCCC(N)C(=O)O)C(=O)O)C(=O)O (some centres not stated)
9 | 1.73 nM | CCCCCCCCCCCC(=O)N[C@H](CCC(=O)NC1CCCCNC1=O)C(=O)O (some centres not stated)
10 | 0.134 nM | CCCCCCCCCCCOC(=O)[C@@H](CCC(=O)NC(CCCC(N)C(=O)O)C(=O)O)NC(=O)CCCCCCCCCCC (some centres not stated)
11 | 0.12 nM | CCCCCCCCCCCCCCCCN(CCCCCCCCCCCCCCCC)[C@H](CCC(=O)NC(CCCC(N)C(=O)O)C(=O)O)C(=O)O (some centres not stated)
12 | 0.96 nM | CCCCCCCCCCCC(=O)N[C@H](CCC(=O)NCCCC[C@H](N)C(=O)O)C(=O)O
